≈ marks a conversion by molar mass, not a printed value.

Holding throughout (type): functional
One assay has as its system Enterococcus faecalis. In words: Antibacterial activity tested against vancomycin-resistant Enterococcus faecalis. An outline of the steps: (§1)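 Broth MIC against clinical isolates (S. pneumoniae, VRE E. faecalis) in tryptic soy broth with 7% calf serum, inoculum 1-5 × 10^5 CFU/mL. DMSO serial dilutions gave 1% final DMSO and a 300 µM highest concentration. Plates were incubated 20-72 h at 37 °C and read by turbidity or microscopy. Vehicle and reference controls were included; run in duplicate.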

The next assay relates to Staphylococcus aureus. Description: Antibacterial activity against methicillin-resistant Staphylococcus aureus. An outline of the steps:
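Broth dilution MIC against MRSA in Mueller-Hinton broth with 1-5 × 10^5 CFU/mL inoculum. Compounds were serially diluted in DMSO (final DMSO 1%, top concentration 300 µM) and incubated 20-72 h at 37 °C. MIC was read by visual turbidity or microscopy. Vehicle and reference agents served as controls; run in duplicate.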

The subject of another assay is Streptococcus pneumoniae. Description: Antibacterial activity tested against ampicillin and erythromycin-resistant Streptococcus pneumoniae. The procedure, abridged: as §1

In the case of `CCn1cc(C(=O)O)c(=O)c2cc(F)c(N3CCN(CC(=O)c4ccc(OC)cc4)CC3)c(F)c21`, the MIC in the assay with Enterococcus faecalis was more than 200 µM; in the assay with Staphylococcus aureus, 0.62 µM (≈ 0.301 µg/mL); against Streptococcus pneumoniae, more than 200 µM.

With `CCn1cc(C(=O)O)c(=O)c2cc(F)c(N3CCN(C/C(=N\O)c4ccc(F)cc4)CC3)cc21`, the MIC in the assay with Enterococcus faecalis is more than 200 µM; against Staphylococcus aureus it was 2.13 µM (≈ 1 µg/mL); with Streptococcus pneumoniae it was more than 200 µM.

On to `CCn1cc(C(=O)O)c(=O)c2cc(F)c(N3CCN(C/C(=N\O)c4ccc(Cl)cc4)CC3)c(F)c21`, for which the results for the MIC against Enterococcus faecalis, against Staphylococcus aureus and in the assay with Streptococcus pneumoniae were 19.8 µM (≈ 10 µg/mL), 0.59 µM (≈ 0.298 µg/mL) and 19.8 µM (≈ 10 µg/mL), respectively.

Take `CCn1cc(C(=O)O)c(=O)c2cc(F)c(N3CCN(C/C(=N\O)c4ccccc4)CC3)cc21`: the MIC is more than 200 µM in the assay with Enterococcus faecalis, 0.44 µM (≈ 0.199 µg/mL) with Staphylococcus aureus and more than 200 µM against Streptococcus pneumoniae.

Regarding `CCn1cc(C(=O)O)c(=O)c2cc(F)c(N3CCN(C/C(=N/N=C(/N)S)c4ccccc4)CC3)c(F)c21`, the MIC against Enterococcus faecalis was more than 200 µM; in the assay on Staphylococcus aureus, 0.74 µM (≈ 0.391 µg/mL); in the assay on Streptococcus pneumoniae it was more than 200 µM.

Regarding `CCn1cc(C(=O)O)c(=O)c2cc(F)c(N3CCN(C/C(=N/NC(N)=O)c4ccccc4)CC3)cc21`, the MIC with Enterococcus faecalis came out at 25.3 µM (≈ 12.5 µg/mL); against Staphylococcus aureus, 3.15 µM (≈ 1.56 µg/mL); in the assay with Streptococcus pneumoniae, 25.3 µM (≈ 12.5 µg/mL).

Consider `CCn1cc(C(=O)O)c(=O)c2cc(F)c(N3CCN(C/C(=N\O)c4ccc(OC)cc4)CC3)c(F)c21`, for which the minimal inhibitory concentration (MIC) was determined as 3.12 µM (≈ 1.56 µg/mL) in the assay on Enterococcus faecalis, 0.2 µM (≈ 0.1 µg/mL) in the assay with Staphylococcus aureus and 6.25 µM (≈ 3.13 µg/mL) against Streptococcus pneumoniae.

Take `CCn1cc(C(=O)O)c(=O)c2cc(F)c(N3CCN(CC(=O)c4ccc(OC)cc4)CC3)cc21`: the MIC against Enterococcus faecalis was more than 200 µM; in the assay on Staphylococcus aureus, 6.7 µM (≈ 3.13 µg/mL); against Streptococcus pneumoniae, more than 200 µM.

With `CCn1cc(C(=O)O)c(=O)c2cc(F)c(N3CCN(C/C(=N\O)c4ccc(Cl)cc4)CC3)cc21`, the MIC in the assay on Enterococcus faecalis, in the assay with Staphylococcus aureus and in the assay on Streptococcus pneumoniae was more than 200 µM throughout.

Regarding `O=C(O)c1cn(-c2ccc([N+](=O)[O-])cc2)c2cc(N3CCN(C/C(=N\O)c4ccc(F)cc4)CC3)c(F)cc2c1=O`, the MIC in the assay on Enterococcus faecalis, in the assay with Staphylococcus aureus and in the assay with Streptococcus pneumoniae was more than 200 µM in each case.

For the molecule `COc1ccc(C(=O)CN2CCN(c3cc4c(cc3F)c(=O)c(C(=O)O)cn4-c3ccc(N)cc3F)CC2)cc1`, the MIC worked out at 5.47 µM (≈ 3 µg/mL) in the assay with Enterococcus faecalis, 0.55 µM (≈ 0.302 µg/mL) against Staphylococcus aureus and 1.82 µM (≈ 0.998 µg/mL) in the assay with Streptococcus pneumoniae.

Consider `COc1ccc(/C(CN2CCN(c3cc4c(cc3F)c(=O)c(C(=O)O)cn4-c3ccc([N+](=O)[O-])cc3)CC2)=N/O)cc1`, for which the results for the MIC against Enterococcus faecalis, in the assay with Staphylococcus aureus and against Streptococcus pneumoniae were 21.7 µM (≈ 12.5 µg/mL), 1.36 µM (≈ 0.783 µg/mL) and 10.9 µM (≈ 6.27 µg/mL), respectively.

Take `CCn1cc(C(=O)O)c(=O)c2cc(F)c(N3CCNCC3)c(F)c21`: the MIC was 18.5 µM (≈ 6.24 µg/mL) in the assay on Enterococcus faecalis, 2.31 µM (≈ 0.779 µg/mL) in the assay on Staphylococcus aureus and 18.5 µM (≈ 6.24 µg/mL) against Streptococcus pneumoniae.

For the molecule `CCn1cc(C(=O)O)c(=O)c2cc(F)c(N3CCN(C/C(=N\OC)c4ccc(Cl)cc4)CC3)cc21`, the MIC against Enterococcus faecalis and in the assay with Streptococcus pneumoniae was more than 200 µM throughout.

For the molecule `CCn1cc(C(=O)O)c(=O)c2cc(F)c(N3CCN(C/C(=N\OC)c4ccc(OC)cc4)CC3)cc21`, the MIC was 12.6 µM (≈ 6.26 µg/mL) in the assay on Enterococcus faecalis, 1.57 µM (≈ 0.78 µg/mL) against Staphylococcus aureus and 12.6 µM (≈ 6.26 µg/mL) against Streptococcus pneumoniae.

Take `CCn1cc(C(=O)O)c(=O)c2cc(F)c(N3CCN(CC(=O)c4ccccc4)CC3)c(F)c21`: the figures for the minimal inhibitory concentration (MIC) against Enterococcus faecalis, in the assay with Staphylococcus aureus and with Streptococcus pneumoniae were 13.7 µM (≈ 6.24 µg/mL), 1.71 µM (≈ 0.779 µg/mL) and 13.7 µM (≈ 6.24 µg/mL), respectively.

`CCn1cc(C(=O)O)c(=O)c2cc(F)c(N3CCN(C/C(=N\O)c4ccc(F)cc4)CC3)c(F)c21`: the minimum inhibitory concentration (MIC) in the assay with Enterococcus faecalis was determined as 2.05 µM (≈ 1 µg/mL); in the assay with Staphylococcus aureus it was 0.61 µM (≈ 0.298 µg/mL); with Streptococcus pneumoniae, 6.14 µM (≈ 3 µg/mL).

With `CCn1cc(C(=O)O)c(=O)c2cc(F)c(N3CCN(CC(=O)c4ccc(F)cc4)CC3)cc21`, the figures for the MIC against Enterococcus faecalis, in the assay on Staphylococcus aureus and against Streptococcus pneumoniae were more than 200 µM, 6.87 µM (≈ 3.13 µg/mL) and more than 200 µM, respectively.

With `O=C(CN1CCN(c2cc3c(cc2F)c(=O)c(C(=O)O)cn3-c2ccc([N+](=O)[O-])cc2)CC1)c1ccc(F)cc1`, the MIC against Enterococcus faecalis, with Staphylococcus aureus and in the assay with Streptococcus pneumoniae was more than 200 µM in each case.

For `CCn1cc(C(=O)O)c(=O)c2cc(F)c(N3CCN(CC(=O)c4ccc(Cl)cc4)CC3)cc21`, the MIC in the assay with Enterococcus faecalis, with Staphylococcus aureus and with Streptococcus pneumoniae was more than 200 µM each time.

With `CCn1cc(C(=O)O)c(=O)c2cc(F)c(N3CCN(C/C(=N/NC(N)=O)c4ccccc4)CC3)c(F)c21`, the MIC against Enterococcus faecalis worked out at 6.11 µM (≈ 3.13 µg/mL); in the assay on Staphylococcus aureus, 0.39 µM (≈ 0.2 µg/mL); against Streptococcus pneumoniae, 6.11 µM (≈ 3.13 µg/mL).

Consider `CCn1cc(C(=O)O)c(=O)c2cc(F)c(N3CCN(CC(=O)c4ccccc4)CC3)cc21`, for which the results for the MIC against Enterococcus faecalis, against Staphylococcus aureus and with Streptococcus pneumoniae were more than 200 µM, 7.15 µM (≈ 3.13 µg/mL) and more than 200 µM, respectively.

For the molecule `COc1ccc(C(=O)CN2CCN(c3cc4c(cc3F)c(=O)c(C(=O)O)cn4-c3ccc([N+](=O)[O-])cc3)CC2)cc1`, the minimal inhibitory concentration (MIC) with Enterococcus faecalis is more than 200 µM; against Staphylococcus aureus, 5.58 µM (≈ 3.13 µg/mL); against Streptococcus pneumoniae it was more than 200 µM.

For `O=C(O)c1cn(-c2ccc([N+](=O)[O-])cc2F)c2cc(N3CCNCC3)c(F)cc2c1=O`, the MIC worked out at 29 µM (≈ 12.5 µg/mL) in the assay on Enterococcus faecalis, 7.27 µM (≈ 3.13 µg/mL) against Staphylococcus aureus and 0.46 µM (≈ 0.198 µg/mL) against Streptococcus pneumoniae.

On to `Nc1ccc(-n2cc(C(=O)O)c(=O)c3cc(F)c(N4CCNCC4)cc32)c(F)c1`, for which the MIC was determined as 15.6 µM (≈ 6.25 µg/mL) with Enterococcus faecalis, 0.97 µM (≈ 0.388 µg/mL) against Staphylococcus aureus and 3.9 µM (≈ 1.56 µg/mL) against Streptococcus pneumoniae.

As for `CCn1cc(C(=O)O)c(=O)c2cc(F)c(N3CCN(C/C(=N\OC)c4ccc(Cl)cc4)CC3)c(F)c21`, the MIC with Enterococcus faecalis, against Staphylococcus aureus and in the assay with Streptococcus pneumoniae was more than 200 µM in each case.

Regarding `CCn1cc(C(=O)O)c(=O)c2cc(F)c(N3CCN(C/C(=N/N=C(/N)S)c4ccccc4)CC3)cc21`, the MIC in the assay on Enterococcus faecalis came out at 12.2 µM (≈ 6.23 µg/mL); in the assay on Staphylococcus aureus, 1.53 µM (≈ 0.781 µg/mL); in the assay on Streptococcus pneumoniae it was 24.5 µM (≈ 12.5 µg/mL).

For the molecule `COc1ccc(C(=O)CN2CCN(c3cc4c(cc3F)c(=O)c(C(=O)O)cn4-c3ccc([N+](=O)[O-])cc3F)CC2)cc1`, the MIC came out at 43.2 µM (≈ 25 µg/mL) in the assay with Enterococcus faecalis, 2.7 µM (≈ 1.56 µg/mL) against Staphylococcus aureus and 5.41 µM (≈ 3.13 µg/mL) in the assay with Streptococcus pneumoniae.

As to `COc1ccc(/C(CN2CCN(c3cc4c(cc3F)c(=O)c(C(=O)O)cn4-c3ccc([N+](=O)[O-])cc3F)CC2)=N/O)cc1`, the figures for the MIC with Enterococcus faecalis, against Staphylococcus aureus and in the assay on Streptococcus pneumoniae were 5.27 µM (≈ 3.13 µg/mL), 0.34 µM (≈ 0.202 µg/mL) and 1.31 µM (≈ 0.778 µg/mL), respectively.

Consider `CCn1cc(C(=O)O)c(=O)c2cc(F)c(N3CCNCC3)cc21` [NORFLOXACIN], for which the results for the MIC with Enterococcus faecalis, against Staphylococcus aureus and with Streptococcus pneumoniae were 9.8 µM (≈ 3.13 µg/mL), 4.89 µM (≈ 1.56 µg/mL) and 19.6 µM (≈ 6.26 µg/mL), respectively.

Consider `CCn1cc(C(=O)O)c(=O)c2cc(F)c(N3CCN(C/C(=N\O)c4ccc(OC)cc4)CC3)cc21`, for which the MIC against Enterococcus faecalis came to 3.23 µM (≈ 1.56 µg/mL); in the assay on Staphylococcus aureus it was 0.41 µM (≈ 0.198 µg/mL); against Streptococcus pneumoniae it was 13 µM (≈ 6.27 µg/mL).

Consider `CCn1cc(C(=O)O)c(=O)c2cc(F)c(N3CCN(C/C(=N\N)c4ccc(F)cc4)CC3)cc21`, for which the figures for the MIC with Enterococcus faecalis, against Staphylococcus aureus and against Streptococcus pneumoniae were 26.6 µM (≈ 12.5 µg/mL), 1.66 µM (≈ 0.779 µg/mL) and 26.6 µM (≈ 12.5 µg/mL), respectively.

In the case of `COc1ccc(/C(CN2CCN(c3cc4c(cc3F)c(=O)c(C(=O)O)cn4-c3ccc(N)cc3F)CC2)=N/O)cc1`, the MIC was 5.32 µM (≈ 3 µg/mL) against Enterococcus faecalis, 0.53 µM (≈ 0.299 µg/mL) in the assay on Staphylococcus aureus and 1.77 µM (≈ 0.998 µg/mL) against Streptococcus pneumoniae.

A word on the MIC: it is the least concentration at which growth counts as inhibited.

The values above are taken from ChEMBL document CHEMBL1134762, “Synthesis and antibacterial evaluation of certain quinolone derivatives” (2001).
